Test [1] is described as follows: Increase in cytosolic [Ca2+] concentration in TSU-Pr1 cells at given effective cytotoxic concentration. The format is functional, Homo sapiens.
The species named for test [2] is Oryctolagus cuniculus. The test is described as follows: Inhibition of rabbit skeletal muscle sarcoplasmic and endoplasmic reticulum [Ca(2+)]-dependent ATPases(SERCA) activity. The essentials:
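Rabbit skeletal-muscle SR microsomes were prepared by differential centrifugation with a 0.6 M KCl wash. Buffer was pH 7.5 Tris with KCl, MgCl2, EGTA/CaCl2 and A23187. Doses were in nmol/mg SR protein. Activity is % of uninhibited control in triplicate, corrected for residual Ca²⁺-independent ATPase.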

Test [3] can be described thus: Loss of clonogenic survival of human prostate cancer TSU-Pr1 cells relative to TG was determined. The format is functional.
Test [4] is filed under the species Oryctolagus cuniculus. Put plainly: Inhibition of rabbit skeletal muscle SERCA activity relative to TG.
The nature of test [5]: Loss of clonogenic survival of human prostate cancer TSU-Pr1 cells. The format is functional. Conditions: read-out: LC50 (the source's name). In a few lines: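 TSU-Pr1 human prostatic cancer cells treated with each analogue. Clonogenic survival compared with untreated controls. Value reported as LC50 (µM), the concentration producing 50% loss of clonogenic survival.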

Several values for one entry are separate records, joined by “and”; a condition that tells them apart may be missing. Equal entries are not always repeated.

For `C/C=C(/C)C(=O)O[C@H]1C(C)=C2[C@H]([C@@H]1OC(=O)CCCCCCC)[C@@](C)(OC(C)=O)C[C@H](OC(=O)CCCCCN)[C@@]1(O)[C@H]2OC(=O)[C@@]1(C)O`, the figures for the Activity (in test [1]; in test [3]; in the test filed under Oryctolagus cuniculus [4]) were 284 nM, above 667 and 99, respectively. In the test listed under Oryctolagus cuniculus [2], this molecule showed an ID50 (nM (mg SR protein)-1) of 1330. For the same molecule, the CC50 in test [5] was above 20000 nM.

`C/C=C(/C)C(=O)O[C@H]1C(C)=C2[C@H]([C@@H]1OC(=O)CCCCCCC)[C@@](C)(OC(C)=O)C[C@H](OC(=O)CCCCCCCCCCCNC(=O)[C@@H](N)CO)[C@@]1(O)[C@H]2OC(=O)[C@@]1(C)O` returned an ID50 (nM (mg SR protein)-1) in the test listed under Oryctolagus cuniculus [2] of 10.3. Besides, the Activity in test [3] came to 30; in the test listed under Oryctolagus cuniculus [4], 0.8. In test [5], the CC50 turned out to be 890 nM.

Regarding `C/C=C(/C)C(=O)O[C@H]1C(C)=C2[C@H]([C@@H]1OC(=O)CCCCCCC)[C@@](C)(OC(C)=O)C[C@H](OC(=O)CCCCCCCCCCCNC(=O)[C@@H](N)Cc1ccccc1)[C@@]1(O)[C@H]2OC(=O)[C@@]1(C)O`, the Activity in test [1] was 446 nM and 406 nM; in test [3], 7. Further, the CC50 in test [5] is 210 nM.

With `C/C=C(/C)C(=O)O[C@H]1C(C)=C2[C@H]([C@@H]1OC(=O)CCCCCCC)[C@@](C)(OC(C)=O)C[C@H](OC(=O)CCc1ccc(NC(=O)[C@@H](N)CC(C)C)cc1)[C@@]1(O)[C@H]2OC(=O)[C@@]1(C)O`, the ID50 (nM (mg SR protein)-1) in the test listed under Oryctolagus cuniculus [2] amounted to 466. Moreover, the Activity in test [3] stood at 29; in the test filed under Oryctolagus cuniculus [4] it was 35. In addition, in test [5], the CC50 was found to be 880 nM.

With `C/C=C(/C)C(=O)O[C@H]1C(C)=C2[C@H]([C@@H]1OC(=O)CCCCCCC)[C@@](C)(OC(C)=O)C[C@H](OC(=O)CCCCCCCN)[C@@]1(O)[C@H]2OC(=O)[C@@]1(C)O`, the Activity turned out to be 217 nM in test [1], 128 in test [3] and 17 in the test listed under Oryctolagus cuniculus [4]. The ID50 (nM (mg SR protein)-1) in the test filed under Oryctolagus cuniculus [2] was determined as 223. Moreover, the CC50 in test [5] turned out to be 3850 nM.

As to `C/C=C(/C)C(=O)O[C@H]1C(C)=C2[C@H]([C@@H]1OC(=O)CCCCCCC)[C@@](C)(OC(C)=O)C[C@H](OC(=O)CCCCCCCCCCN)[C@@]1(O)[C@H]2OC(=O)[C@@]1(C)O`, the Activity in test [1] was 420 nM and 242 nM; in test [3], 25; in the test filed under Oryctolagus cuniculus [4], 3. In the test listed under Oryctolagus cuniculus [2], this molecule displayed an ID50 (nM (mg SR protein)-1) of 40. For the same molecule, the CC50 in test [5] was 750 nM.

For `C/C=C(/C)C(=O)O[C@H]1C(C)=C2[C@H]([C@@H]1OC(=O)CCCCCCC)[C@@](C)(OC(C)=O)C[C@H](OC(=O)CCCCCNC(=O)[C@@H](N)CC(C)C)[C@@]1(O)[C@H]2OC(=O)[C@@]1(C)O`, the Activity was 84 nM and 40 nM in test [1]; above 667 in test [3]; 287 in the test filed under Oryctolagus cuniculus [4]. In the test filed under Oryctolagus cuniculus [2], this molecule yielded an ID50 (nM (mg SR protein)-1) of 3840. Also, the CC50 in test [5] was above 20000 nM.

Consider `C/C=C(/C)C(=O)O[C@H]1C(C)=C2[C@H]([C@@H]1OC(=O)CCCCCCC)[C@@](C)(OC(C)=O)C[C@H](OC(=O)CCCCCCCCCCCNC(=O)[C@@H](N)CC(C)C)[C@@]1(O)[C@H]2OC(=O)[C@@]1(C)O`, for which the Activity amounted to 414 nM in test [1], 1 in test [3] and 3.4 in the test filed under Oryctolagus cuniculus [4]. Moreover, the “[Ca2+]” value in test [1] is recorded as 173 nM. This molecule returned an ID50 (nM (mg SR protein)-1) in the test filed under Oryctolagus cuniculus [2] of 45. In addition, the CC50 in test [5] came out at 30 nM.

For the molecule `C/C=C(/C)C(=O)O[C@H]1C(C)=C2[C@H]([C@@H]1OC(=O)CCCCCCC)[C@@](C)(OC(C)=O)C[C@H](OC(=O)CCCCCCCCCCCNC(=O)[C@H](C)N)[C@@]1(O)[C@H]2OC(=O)[C@@]1(C)O`, the Activity in test [1] was 410 nM and 338 nM; in test [3] it was 9.3; in the test filed under Oryctolagus cuniculus [4], 1.2. The molecule further registered an ID50 (nM (mg SR protein)-1) in the test listed under Oryctolagus cuniculus [2] of 16.5. Also, the CC50 in test [5] worked out at 280 nM.

On to `C/C=C(/C)C(=O)O[C@H]1C(C)=C2[C@H]([C@@H]1OC(=O)CCCCCCC)[C@@](C)(OC(C)=O)C[C@H](OC(=O)CCCCCCN)[C@@]1(O)[C@H]2OC(=O)[C@@]1(C)O`, for which the Activity in test [1] was 209 nM; in test [3], 364; in the test filed under Oryctolagus cuniculus [4] it was 90. This molecule gave an ID50 (nM (mg SR protein)-1) in the test listed under Oryctolagus cuniculus [2] of 1210. Besides, the CC50 in test [5] was found to be 10900 nM.

For `C/C=C(/C)C(=O)O[C@H]1C(C)=C2[C@H]([C@@H]1OC(=O)CCCCCCC)[C@@](C)(OC(C)=O)C[C@H](OC(=O)CCCCCCCCCCCN)[C@@]1(O)[C@H]2OC(=O)[C@@]1(C)O`, the Activity in test [1] was 369 nM and 235 nM; in test [3] it was 39; in the test listed under Oryctolagus cuniculus [4], 2.6. This molecule also had an ID50 (nM (mg SR protein)-1) in the test filed under Oryctolagus cuniculus [2] of 35. Besides, in test [5], the CC50 was 1160 nM.

With `C/C=C(/C)C(=O)O[C@H]1C(C)=C2[C@H]([C@@H]1OC(=O)CCCCCCC)[C@@](C)(OC(C)=O)C[C@H](OC(=O)CCC)[C@@]1(O)[C@H]2OC(=O)[C@@]1(C)O` [THAPSIGARGIN], the ID50 (nM (mg SR protein)-1) in the test listed under Oryctolagus cuniculus [2] is 13.4. The Activity (in test [3]; in the test listed under Oryctolagus cuniculus [4]) was 1 throughout. The CC50 in test [5] stood at 30 nM.

(Values after ChEMBL document CHEMBL1134327, “Design, synthesis, and pharmacological evaluation of thapsigargin analogues for targeting apoptosis to prostatic cancer cells” (2001).)
